By Cmax is commonly meant the highest concentration seen after dosing. As a reminder, the IC50 is the concentration at which inhibition is half-maximal. As usually defined, the EC50 is the concentration needed to bring the measured effect to its halfway point. A word on the solubility: it is how much of the substance goes into solution per volume. Broadly, the logD is lipophilicity at a set pH, counting ionised and neutral species. Low values mean a more hydrophilic compound, high ones a more lipophilic compound.

We go through two compounds from ChEMBL document CHEMBL1781999, “Lead optimization of aryl and aralkyl amine-based triazolopyrimidine inhibitors of Plasmodium falciparum dihydroorotate dehydrogenase with antimalarial activity in mice” (J Med Chem, 2011).

In series [1] the test system is Mus musculus. In words: Cmax in Swiss mouse at 20 mg/kg, po measured after 24 hrs by LC-MS analysis. The series is classed as ADME, organism-based. More on the design: dose 20 mg/kg, route oral. The following applies: in vivo. In outline:
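Non-fasted male Swiss outbred mice given a single oral gavage dose in 0.5% w/v sodium carboxymethylcellulose, 0.5% v/v benzyl alcohol, 0.4% v/v Tween 80. One mouse per time point, cardiac blood under isoflurane, sampling to 24 h. Plasma stabilized, acetonitrile-precipitated, quantified by LC-MS against blank-plasma standards; Cmax read from concentration-time profile.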

In series [2] the target is T1, Dihydroorotate dehydrogenase (Plasmodium falciparum, UniProt Q54A96).
T1 sequence (Q54A96 whole entry): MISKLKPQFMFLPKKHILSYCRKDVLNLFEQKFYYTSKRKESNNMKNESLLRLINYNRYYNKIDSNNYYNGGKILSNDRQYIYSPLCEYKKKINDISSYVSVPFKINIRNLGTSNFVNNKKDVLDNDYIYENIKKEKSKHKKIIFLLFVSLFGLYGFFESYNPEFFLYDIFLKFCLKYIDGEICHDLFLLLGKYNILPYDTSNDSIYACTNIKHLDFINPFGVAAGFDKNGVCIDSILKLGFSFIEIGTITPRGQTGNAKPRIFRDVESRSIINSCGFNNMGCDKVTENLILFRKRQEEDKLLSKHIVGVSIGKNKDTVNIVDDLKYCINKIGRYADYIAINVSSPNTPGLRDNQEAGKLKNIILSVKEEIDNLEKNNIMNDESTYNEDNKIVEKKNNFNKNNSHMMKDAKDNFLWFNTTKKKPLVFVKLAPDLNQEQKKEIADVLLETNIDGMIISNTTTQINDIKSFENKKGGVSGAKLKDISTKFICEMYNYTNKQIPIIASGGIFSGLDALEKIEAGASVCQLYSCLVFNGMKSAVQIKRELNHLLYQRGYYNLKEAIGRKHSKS
Briefly: Inhibition of His6-tagged recombinant Plasmodium falciparum dihydroorotate dehydrogenase expressed in Escherichia coli using L-dihydroorotate as substrate after 5 to 10 mins by DCIP dye-based assay.

A short description of series [3]: Plasma protein binding in human by albumin chromatographic method. The following applies: read-out: PPB (converted). It counts as ADME, cell-free.
Series [4] concerns Plasmodium falciparum. Briefly: Antimalarial activity against Plasmodium falciparum 3D7 infected in human A positive erythrocytes by [3H]hypoxanthine uptake assay in presence of serum in medium. The series is classed as functional, organism-based. In outline:
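Growth read by [3H]-hypoxanthine uptake. Each concentration run in quadruplicate and fitted to a four-parameter variable-slope log[I]-response model for 50% growth inhibition.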

For series [5], the system named is Mus musculus. Briefly: Toxicity in Swiss mouse assessed as adverse effect at 20 mg/kg, po measured after 24 hrs. The series is classed as organism-based. More on the design: dose 20 mg/kg, route oral. The following applies: in vivo.
Series [6] is described as follows: Plasma protein binding in rat by ultracentrifugation analysis. The series is classed as ADME, cell-free. The following applies: read-out: PPB (converted). The essentials:
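Rat plasma spiked at 200 and 2000 ng/mL, then ultracentrifuged at 223,000 × g for 4.2 h at 37 °C. Free drug in the supernatant plasma water was compared with total drug in non-centrifuged plasma kept at 37 °C for the same time, giving fraction bound.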

Series [7] deals with Plasmodium berghei ANKA. Briefly: Antimalarial activity against Plasmodium berghei ANKA NK65 infected in Swiss Webster mouse assessed as complete cure of animal at 100 mg/kg, po qd measured on day 7 by light microscopic analysis. Details: dose 100 mg/kg. The series is classed as functional, organism-based. The essentials:
(§1)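 Female Swiss Webster mice, 8-10 weeks old (20-22 g), infected intraperitoneally with 2 × 10^7 P. berghei NK65 ANKA-infected erythrocytes. Oral doses in CMC vehicle (200 μL), first given 3 h post-infection, then at 24, 48 and 72 h. Parasitemia followed daily from 24 h by light microscopy at 1000× oil immersion, counting ≥10 fields of >100 erythrocytes. Mice losing ≥20% body weight were euthanized.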

A short description of series [8]: Inhibition of His6-tagged recombinant Plasmodium berghei dihydroorotate dehydrogenase expressed in Escherichia coli using L-dihydroorotate as substrate after 10 to 15 mins by DCIP dye-based assay. The following applies: in the assay text read “5 to 10 mins” for “10 to 15 mins”. The essentials:
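Truncated soluble enzyme lacking the N-terminal membrane domain. Final concentrations: 0.2 mM L-dihydroorotate, 0.02 mM CoQD, 0.12 mM DCIP. Reaction started with 10 nM enzyme and read at 600 nm for 5–10 min at 20 °C. Inhibitor 0.01–100 μM in 3-fold steps, in triplicate. IC50 from a three-parameter fit of vi/vo from initial rates.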

The subject of the next series is Liver microsomes. In words: Intrinsic clearance in human liver microsome assessed per mg of protein at 1 uM after 60 mins by LC-MS analysis. The series is classed as ADME. The following applies: microsomes, 1 h, 1 µM. In outline: (§2)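 Microsomal stability. Compound at 1 μM with liver microsomes (0.4 mg/mL protein) in 0.1 M phosphate pH 7.4 at 37 °C. Started with an NADPH-regenerating system plus MgCl2; controls lacked NADPH. Quenched with cold acetonitrile at time points up to 60 min. Parent loss measured by LC-MS and fitted to exponential decay to give CLint.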
In general terms: Microsomes from liver hold many membrane-bound enzymes, among them those of drug oxidation.

In series [9] the test system is Plasmodium falciparum. In words: Antimalarial activity against Plasmodium falciparum 3D7 infected in human A positive erythrocytes by [3H]hypoxanthine uptake assay in presence of serum in medium albumax. It counts as functional, organism-based.
Series [10] can be described thus: Aqueous solubility of the compound in phosphate buffer at pH 6.5. The series is classed as physicochemical. The following applies: phosphate buffer, read-out: solubility. In outline: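 Non-equilibrium solubility. Concentrated DMSO stocks were diluted into pH 6.5 phosphate buffer (final DMSO 1% v/v) and precipitation was monitored by nephelometry. Solubility is given as the concentration range just before a turbidity signal rose above background.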

The subject of series [11] is Mus musculus. In words: Toxicity in Plasmodium berghei ANKA NK65 infected Swiss Webster mouse assessed as adverse effect at 3 to 100 mg/kg, po qd for 4 days. It counts as organism-based. More on the design: dose 3-100 mg/kg, route oral. The following applies: in vivo, 96 h. The essentials: as §1
Series [12] deals with Mus musculus. In words: Time duration above 1 uM plasma concentration in Swiss mouse at 20 mg/kg, po. The series is classed as ADME, organism-based. Details: dose 20 mg/kg, route oral. The following applies: in vivo. The essentials: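 Non-fasted male Swiss outbred mice given a single gavage dose in suspension (0.5% Na-CMC, 0.5% benzyl alcohol, 0.4% Tween 80). One mouse per time point; blood taken by cardiac puncture under isoflurane into stabilizer over 24 h. Plasma measured by LC-MS; time above 1 μM read directly from the concentration-time profile.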

Series [13] deals with Mus musculus. In words: Toxicity in Plasmodium berghei ANKA NK65 infected Swiss Webster mouse assessed as adverse effect at 50 mg/kg, po bid for 4 days. It counts as organism-based. More on the design: dose 50 mg/kg, route oral. The following applies: in vivo, 96 h.
Series [14] concerns the target Dihydroorotate dehydrogenase (quinone), mitochondrial (Homo sapiens, UniProt Q02127). Briefly: Inhibition of His6-tagged recombinant human dihydroorotate dehydrogenase expressed in Escherichia coli using L-dihydroorotate as substrate after 5 to 10 mins by DCIP dye-based assay.
Series [15] deals with Plasmodium berghei ANKA. Briefly: Antimalarial activity against Plasmodium berghei ANKA NK65 infected in Swiss Webster mouse assessed as complete cure of animal at 50 mg/kg, po bid measured on day 7 by light microscopic analysis. More on the design: dose 50 mg/kg. The series is classed as functional, organism-based.
The subject of a further series is Liver. Briefly: Intrinsic clearance in mouse liver microsome assessed per mg of protein at 1 uM after 60 mins by LC-MS analysis. The series is classed as ADME. The following applies: microsomes, 1 h. In outline: as §2
The species entered for series [16] is Rattus norvegicus. In words: Toxicity in Sprague-Dawley rat assessed as adverse effects. The following applies: in vivo.
Series [17] has as its system Rattus norvegicus. In words: Toxicity in Sprague-Dawley rat assessed as adverse effects at 20 mg/kg, po. It counts as organism-based. More on the design: dose 20 mg/kg, route oral. The following applies: in vivo. The essentials: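 Male Sprague Dawley rats, fasted overnight, given compound as a 10 min IV jugular infusion (solution) or by oral gavage (suspension), n=2 per group. Monitored through 24 h of cannula blood sampling.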

Series [18] in a line: Partition coefficient, log D of the compound at pH 7.4 by UV-HPLC analysis. Conditions: octanol/water.

The structures appear in SMILES notation. In brackets after ≈: the same amount, converted by molar mass. Activity calls are given as the source filed them. No cut-off for these calls is given here. Where only a bound is given, the exact number is not on record here.

Sequence of Dihydroorotate dehydrogenase (quinone), mitochondrial (Q02127 whole entry): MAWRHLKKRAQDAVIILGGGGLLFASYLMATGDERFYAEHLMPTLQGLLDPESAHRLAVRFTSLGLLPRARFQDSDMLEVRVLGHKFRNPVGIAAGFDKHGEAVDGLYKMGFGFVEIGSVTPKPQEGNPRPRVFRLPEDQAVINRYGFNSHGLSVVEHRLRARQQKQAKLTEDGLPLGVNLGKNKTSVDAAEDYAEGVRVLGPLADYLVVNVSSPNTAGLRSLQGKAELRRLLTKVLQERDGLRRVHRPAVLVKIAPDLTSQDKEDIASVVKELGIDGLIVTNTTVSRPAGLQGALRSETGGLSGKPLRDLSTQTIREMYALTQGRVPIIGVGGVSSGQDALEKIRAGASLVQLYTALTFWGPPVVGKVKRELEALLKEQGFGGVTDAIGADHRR

`Cc1cc(Nc2cc(F)c(C(F)(F)F)c(F)c2)n2ncnc2n1` returned a Cmax in the series on Mus musculus [1] of 33 µM. The results for the IC50 in [2], in series [8] and in [14] were 190 nM, 280 nM and greater than 30000 nM, respectively. For the same compound, the values for the fraction unbound in series [3] and in series [6] were 0.034 and 0.027, respectively. In addition, the EC50 with Plasmodium falciparum [4] is 1100 nM; with Plasmodium falciparum [9], 220 nM. Further, the Activity entry in the series on Mus musculus [5], with Mus musculus [11], with Mus musculus [13], in the series filed under Rattus norvegicus [16] and in the series with Rattus norvegicus [17] was “Non-toxic” each time. Besides, the result in the series on Plasmodium berghei ANKA [7] and in the series on Plasmodium berghei ANKA [15] was inactive. Further, the CL is less than 5 µL/min/mg in the series with Liver microsomes and less than 6 µL/min/mg with Liver. In addition, the solubility in series [10] stood at 9 µM (≈ 2.96 µg/mL). The Time with Mus musculus [12] worked out at 19 h. The compound also registered a logD in series [18] of 2.9.
In the case of `Cc1cc(Nc2ccc(S(F)(F)(F)(F)F)cc2)n2ncnc2n1`, in the series with Mus musculus [1], the Cmax is 12 µM. The IC50 was 130 nM in [2], 280 nM in [8] and greater than 100000 nM in series [14]. Besides, the fraction unbound in series [3] is 0.046; in series [6] it was 0.048. The EC50 is 1300 nM in the series with Plasmodium falciparum [4] and 180 nM with Plasmodium falciparum [9]. Also, the Activity result in the series on Mus musculus [5], with Mus musculus [11], in the series on Mus musculus [13], in the series listed under Rattus norvegicus [16] and in the series with Rattus norvegicus [17] was “Non-toxic” throughout. Also, the result in the series with Plasmodium berghei ANKA [7] and in the series with Plasmodium berghei ANKA [15] was inactive. In addition, the CL in the series with Liver microsomes was less than 5 µL/min/mg; in the series on Liver it was less than 6 µL/min/mg. Moreover, the solubility in series [10] came to 71 µM (≈ 24.9 µg/mL). Further, the Time with Mus musculus [12] turned out to be 18 h. In series [18], this compound registered a logD of 3.
